By IC50 is commonly meant the concentration that inhibits the measured activity by half. A low value points to higher potency. As usually defined, the Inhibition is the percentage by which the read-out fell short of the control. A word on the inhibition: it is the drop in the measured response relative to a control, in per cent. A higher inhibition goes with a response far below the control. In general, pKa refers to the negative logarithm of the acid dissociation constant. What is called logP is the decadic logarithm of the partition coefficient of the neutral form, usually between octanol and water. Low readings indicate lower lipophilicity, high ones higher lipophilicity.

This note sets out measurements from ChEMBL document CHEMBL1129462, “Synthesis and angiotensin II receptor antagonistic activities of benzimidazole derivatives bearing acidic heterocycles as novel tetrazole bioisosteres” (J Med Chem, 1996).

Series [1] in a line: Inhibition of specific binding of [125I]angiotensin II (0.2 nM) to angiotensin II receptor in bovine adrenal cortex. The series is classed as tissue-based, Bos taurus.
Series [2] has as its system Rattus norvegicus. The series is described as follows: Percent inhibition of AII (0.1 ug/kg iv) -induced pressor response at 7 hr after administration of test compounds (0.1 mg/kg po) in conscious male Sprague-Dawley rats. The series is classed as functional. Particulars: in the assay text read “3 hr” for “7 hr”. A digest of the protocol:
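In conscious male Sprague-Dawley rats, the oral test dose was 0.1 mg/kg. The pressor response to an AII challenge (0.1 μg/kg iv) was recorded after dosing, and percent inhibition was calculated.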

For series [3], the target named is T1, Angiotensin II receptor (Rattus norvegicus) (UniProt P29089+P25095+P35351). The series can be described thus: Percent inhibition of angiotensin II (0.1 ug/kg iv) -induced pressor response 3h after administration of test compounds (1 mg/kg po) in conscious male Sprague-Dawley rats. The series is classed as functional, organism-based. The method, boiled down: (§1)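 Conscious male Sprague-Dawley rats were given the test compound at 1 mg/kg orally. They were then challenged with AII at 0.1 μg/kg iv. The AII-induced pressor response was measured 3 and 7 h after dosing and expressed as percent inhibition.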

In series [4] the target is T1, Angiotensin II receptor (Rattus norvegicus). The series is described as follows: Percent inhibition of angiotensin II (0.1 ug/kg iv) -induced pressor response 7 hr after administration of test compounds (1 mg/kg po) in conscious male Sprague-Dawley rats. The series is classed as functional, organism-based. The method, boiled down: as §1
For series [5], the system named is Rattus norvegicus. The series is described as follows: Percent inhibition of AII-induced pressor response 7 hr after administration of test compounds (1 mg/kg po) in conscious male Sprague-Dawley rats.
The nature of series [6]: Bioavailability. The series is classed as ADME, organism-based. The settings on record: eutheria, in vivo; read-out: BA.
A short description of series [7]: pka value was determined. The series is classed as physicochemical. A digest of the protocol:
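pKa of the acidic group was estimated from the corresponding methyl ester. Titration was potentiometric with standardized 0.1 N NaOH in DMSO–H2O (2:3) at 26 °C.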

In series [8] the test system is Rattus norvegicus. The series is described as follows: Percent inhibition of AII ([…]) -induced pressor response 7 hr after administration of test compounds (1 mg/kg po) in conscious male Sprague-Dawley rats. The series is classed as functional.
Series [9] can be described thus: Partition coefficient (logP). Particulars: octanol/water. In kind it is physicochemical.
In series [10] the test system is Rattus norvegicus. The series can be described thus: Percent inhibition of AII (0.1 ug/kg iv) -induced pressor response at 3 hr after administration of test compounds (0.1 mg/kg po) in conscious male Sprague-Dawley rats.

`CCCCc1nc2cccc(C(=O)O)c2n1Cc1ccc(-c2ccccc2-c2nsc(O)n2)cc1`: the IC50 in [1] was 720 nM. In the series on Rattus norvegicus [2], this compound showed an Inhibition of 19%. The same compound had an inhibition in series [3] of 92%.
Turning to `Cc1nc2cccc(C(=O)O)c2n1Cc1ccc(-c2ccccc2-c2nsc(O)n2)cc1`, in series [1], the IC50 turned out to be 970 nM. For the same compound, the inhibition in [4] turned out to be 71%; in series [3] it was 80%.
For `CCCc1nc2cccc(C(=O)O)c2n1Cc1ccc(-c2ccccc2-c2noc(S)n2)cc1`, in that order: 390 nM, 94% and 96%.
For the compound `COc1nc2cccc(C(=O)O)c2n1Cc1ccc(-c2ccccc2-c2nsc(O)n2)cc1`, the values for the inhibition in series [4] and in series [3] were 91% and 88%, respectively.
In series [1], `CCCCc1nc2cccc(C(=O)O)c2n1Cc1ccc(-c2ccccc2-c2noc(O)n2)cc1` yielded an IC50 of 620 nM. Moreover, the inhibition in series [4] turned out to be 64%; in series [3] it was 68%.
For `CCCc1nc2cccc(C(=O)O)c2n1Cc1ccc(-c2ccccc2-c2nsc(O)n2)cc1`, in that order: 360 nM, 100% and 100%.
Compound `Cc1nc2cccc(C(=O)O)c2n1Cc1ccc(-c2ccccc2-c2noc(S)n2)cc1` registered an IC50 in series [1] greater than 1000 nM. Moreover, the values for the inhibition in [4] and in [3] were 50% and 57%, respectively.
For `CSc1nc2cccc(C(=O)O)c2n1Cc1ccc(-c2ccccc2-c2noc(S)n2)cc1`, in that order: 1000 nM, 91% and 100%.
For `CNc1nc2cccc(C(=O)O)c2n1Cc1ccc(-c2ccccc2-c2nsc(O)n2)cc1`, in that order: 540 nM, 29% and 32%.
In series [1], `CCCCc1nc2cccc(C(=O)OC)c2n1Cc1ccc(-c2ccccc2-c2nsc(O)n2)cc1` had an IC50 greater than 1000 nM. In the series on Rattus norvegicus [2], this compound gave an Inhibition of 10%. Also, the inhibition in [3] came to 87%.
Turning to `CCCCc1nc2cccc(C(=O)OC)c2n1Cc1ccc(-c2ccccc2C2=NOS(=O)N2)cc1` (stereo unspecified), in [1], the IC50 was greater than 1000 nM. Also, in [3], the inhibition is 63%. This compound also showed an Inhibition with Rattus norvegicus [5] of 22%.
In series [1], `CCc1nc2cccc(C(=O)O)c2n1Cc1ccc(-c2ccccc2-c2nsc(O)n2)cc1` yielded an IC50 of 69 nM. Moreover, the inhibition in series [4] and in series [3] was 100% each time.
Take `CCOc1nc2cccc(C(=O)O)c2n1Cc1ccc(-c2ccccc2-c2nnn[nH]2)cc1`: in series [6], the bioavailability was 5%. In addition, the pKa in series [7] stood at 5.3. In series [1], this compound yielded an IC50 of 110 nM.
Take `CCCSc1nc2cccc(C(=O)O)c2n1Cc1ccc(-c2ccccc2-c2noc(S)n2)cc1`: the IC50 in series [1] is greater than 1000 nM. Further, the inhibition in series [4] and in series [3] was 100% throughout.
With `CCSc1nc2cccc(C(=O)O)c2n1Cc1ccc(-c2ccccc2-c2nsc(O)n2)cc1`, the IC50 in [1] was determined as 470 nM. For the same compound, the inhibition in [4] and in series [3] was 100% throughout.
`CCc1nc2cccc(C(=O)O)c2n1Cc1ccc(-c2ccccc2-c2noc(S)n2)cc1` displayed an IC50 in series [1] of 340 nM. Moreover, the figures for the inhibition in series [4] and in series [3] were 89% and 91%, respectively.
For the compound `CCCCc1nc2cccc(C(=O)OC)c2n1Cc1ccc(-c2ccccc2-c2nn[nH]n2)cc1`, in series [1], the IC50 amounted to 320 nM.
In series [1], `CCCOc1nc2cccc(C(=O)O)c2n1Cc1ccc(-c2ccccc2-c2nsc(O)n2)cc1` showed an IC50 of 920 nM. The inhibition in [4] stood at 100%; in series [3], 83%.
In the case of `CCCCc1nc(Cl)c(CO)n1Cc1ccc(-c2ccccc2-c2nnn[nH]2)cc1` [LOSARTAN], the IC50 in [1] was found to be 150 nM.
`CCCCc1nc2cccc(C(=O)O)c2n1Cc1ccc(-c2ccccc2-c2noc(S)n2)cc1`: the IC50 in series [1] amounted to 760 nM. The compound also gave an Inhibition in the series on Rattus norvegicus [2] of 19%. In series [3], this compound registered an inhibition of 82%.
Regarding `CCOc1nc2cccc(C(=O)OC)c2n1Cc1ccc(-c2ccccc2C2=NOS(=O)N2)cc1` (stereo unspecified), the IC50 in series [1] was determined as 460 nM. Further, the Inhibition with Rattus norvegicus [8] amounted to 29%. In series [3], this compound yielded an inhibition of 35%.
In [1], `CCCCc1nc2cccc(C(=O)O)c2n1Cc1ccc(-c2ccccc2-c2nn[nH]n2)cc1` registered an IC50 of 550 nM.
`CCSc1nc2cccc(C(=O)O)c2n1Cc1ccc(-c2ccccc2-c2noc(S)n2)cc1` had an IC50 in [1] of 690 nM. Moreover, the inhibition in [4] and in [3] was 100% in each case.
Take `CCOc1nc2cccc(C(=O)O)c2n1Cc1ccc(-c2ccccc2-c2nsc(O)n2)cc1`: in series [6], the bioavailability stood at 51%. Besides, the logP in series [9] was 1.58. In series [7], the pKa came to 6.6. Further, the concentration for half-maximal inhibition (IC50) in series [1] stood at 250 nM. In the series with Rattus norvegicus [2], the Inhibition was 100%. In series [3], this compound gave an inhibition of 100%.
As to `CCOc1nc2cccc(C(=O)OC)c2n1Cc1ccc(-c2ccccc2-c2nsc(O)n2)cc1`, the IC50 in series [1] worked out at 750 nM. The inhibition in [4] and in series [3] was 100% in each case.
Take `CCNc1nc2cccc(C(=O)O)c2n1Cc1ccc(-c2ccccc2-c2nsc(O)n2)cc1`: the IC50 in series [1] is 130 nM. Also, the inhibition turned out to be 71% in [4] and 70% in series [3].
For the compound `CSc1nc2cccc(C(=O)O)c2n1Cc1ccc(-c2ccccc2-c2nsc(O)n2)cc1`, the IC50 in series [1] was 500 nM. Besides, the inhibition in [4] and in series [3] was 100% throughout.
Turning to `CCOc1nc2cccc(C(=O)OC)c2n1Cc1ccc(-c2ccccc2-c2noc(O)n2)cc1`, in series [1], the IC50 is 440 nM. Further, the inhibition in series [4] and in series [3] was 100% throughout.
As for `CCOc1nc2cccc(C(=O)O)c2n1Cc1ccc(-c2ccccc2-c2noc(=O)[nH]2)cc1` [AZILSARTAN], the bioavailability in [6] was 20%. The pKa in [7] was 6.1. The same compound returned an IC50 in series [1] of 420 nM. Further, the inhibition in [3] came to 100%. The same compound came in with an Inhibition with Rattus norvegicus [10] of 75%.
In series [1], `CCOc1nc2cccc(C(=O)OC)c2n1Cc1ccc(-c2ccccc2-c2nn[nH]n2)cc1` had an IC50 of 66 nM.
Turning to `CCOc1nc2cccc(C(=O)OC)c2n1Cc1ccc(-c2ccccc2-c2noc(S)n2)cc1`, in series [1], the IC50 was greater than 1000 nM. Further, the results for the inhibition in series [4] and in series [3] were 93% and 83%, respectively.
For `CCCSc1nc2cccc(C(=O)O)c2n1Cc1ccc(-c2ccccc2-c2nsc(O)n2)cc1`, in that order: greater than 1000 nM, 100% and 100%.
Compound `CCCCc1nc2cccc(C(=O)OC)c2n1Cc1ccc(-c2ccccc2-c2noc(O)n2)cc1` gave an IC50 in series [1] of 900 nM.
Regarding `CCCCc1nc2cccc(C(=O)OC)c2n1Cc1ccc(-c2ccccc2-c2noc(S)n2)cc1`, the half-inhibitory concentration (IC50) in series [1] is greater than 1000 nM. The compound also came in with an inhibition in series [3] of 84%. For the same compound, the Inhibition in the series on Rattus norvegicus [10] was 7%.
